Results taken from ChEMBL document CHEMBL1132961 (J Med Chem, 2000).

What was measured:
[1] = Effective concentration required for antiviral activity against HIV-1 1002-60 in PBMC cells; format: functional, cell-based; conditions: Homo sapiens
Method in brief: (§1)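 PBMC cells infected with HIV-1 clinical isolates, using an XTT cytopathic assay similar to the CEM assay. EC50 read as protection from viral cytopathic effect.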

[2] = Effective concentration required for antiviral activity against HIV-1 1026-60 in PBMC cells; format: functional, cell-based; conditions: Homo sapiens; method in brief: as §1
[3] = Effective concentration required for antiviral activity against HIV-1 144-44 in PBMC cells; format: functional, cell-based; conditions: Homo sapiens; method in brief: as §1
[4] = Tested for cytotoxic activity against HIV-1 1002-60 in PBMC cells; format: cell-based; conditions: human, read-out: TC50 (the source's name)
[5] = Tested for cytotoxic activity against HIV-1 1026-60 in PBMC cells; format: cell-based; conditions: human, read-out: TC50 (the source's name)
[6] = Tested for cytotoxic activity against HIV-1 144-44 in PBMC cells; format: cell-based; conditions: human, read-out: TC50 (the source's name)
[7] = Concentration which elicits cytotoxicity in 50% of uninfected human lymphocyte derived CEM cells; format: cell-based, CCRF-CEM; conditions: uninfected CCRF-CEM cells, read-out: TC50 (the source's name)
Method in brief: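 Cytotoxicity measured in uninfected human lymphocyte-derived CEM cells by XTT protocol.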

[8] = Effective concentration required for antiviral activity against HIV-1 RoJo in PBMC cells; format: functional, cell-based; conditions: Homo sapiens; method in brief: as §1
[9] = Effective concentration required for antiviral activity against HIV-1 SLKA in PBMC cells; format: functional, cell-based; conditions: Homo sapiens; method in brief: as §1
[10] = Effective concentration required for antiviral activity against HIV-1 TEKI in PBMC cells; format: functional, cell-based; conditions: Homo sapiens; method in brief: as §1
[11] = Effective concentration required for antiviral activity against HIV-1 WeJo in PBMC cells; format: functional, cell-based; conditions: Homo sapiens; method in brief: as §1
[12] = target: T1, Human immunodeficiency virus type 1 protease (Human immunodeficiency virus 1, UniProt Q72874); test: Activity of potent nonpeptidic inhibitor against protease
Method in brief: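 Incubated with 40 µM His-Lys-Ala-Arg-Val-Leu-(p-NO₂-Phe)-Glu-Ala-Nle-Ser-NH₂ in 1.0% DMSO, pH 6.2 MES buffer (DTT, NaCl, EDTA, PEG 8000) for 60 min at 37 °C, then TFA quench. Substrate and product separated by reverse-phase HPLC, read at 220 nm. % control = conversion with inhibitor / conversion without × 100; IC50 derived.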

[13] = test system: Human immunodeficiency virus 1; test: Effective concentration at which 50% of the HIV-IIIB-infected human lymphocyte-derived CEM cells protected from HIV-1 infection; conditions: Human immunodeficiency virus 1, CCRF-CEM
CYP2C9 [14] = target: T2, CYP2C9 (Homo sapiens, UniProt P11712); test: Residual activity of cytochrome P450 at 10 uM
CYP3A4 [15] = target: T3, CYP3A4 (Homo sapiens, UniProt P08684); test: Residual activity of cytochrome P4503A4 at 1 uM
CYP2C9 [16] = target: T2, CYP2C9; test: Residual activity of cytochrome P450 2C9 at 1 uM
CYP3A4 [17] = target: T3, CYP3A4; test: Residual activity of cytochrome P4503A4 at 10 uM
CYP3A4 [18] = target: T3, CYP3A4; test: Residual activity of cytochrome P4503A4 at 100 uM
[19] = Tested for maximum plasma concentration in mice; format: ADME, organism-based; conditions: mouse
Method in brief: (§2)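 Mice dosed orally by gavage at 25 mg/kg. Vehicle was usually 20% 0.1 N NaOH/80% 0.5% methylcellulose, and in two cases 20% 0.1 N NaOH/80% PEG 400. Plasma Cmax and AUC measured; AUC not determined where Cmax was too low.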

[20] = target: T1, Human immunodeficiency virus type 1 protease; test: Tested for binding affinity against HIV protease
[21] = AUC value in mice; format: ADME, organism-based; conditions: mouse, plasma; method in brief: as §2
[22] = pooled result: one value given for 5 cell lines, strains, targets or settings

T3 sequence (P08684 whole entry): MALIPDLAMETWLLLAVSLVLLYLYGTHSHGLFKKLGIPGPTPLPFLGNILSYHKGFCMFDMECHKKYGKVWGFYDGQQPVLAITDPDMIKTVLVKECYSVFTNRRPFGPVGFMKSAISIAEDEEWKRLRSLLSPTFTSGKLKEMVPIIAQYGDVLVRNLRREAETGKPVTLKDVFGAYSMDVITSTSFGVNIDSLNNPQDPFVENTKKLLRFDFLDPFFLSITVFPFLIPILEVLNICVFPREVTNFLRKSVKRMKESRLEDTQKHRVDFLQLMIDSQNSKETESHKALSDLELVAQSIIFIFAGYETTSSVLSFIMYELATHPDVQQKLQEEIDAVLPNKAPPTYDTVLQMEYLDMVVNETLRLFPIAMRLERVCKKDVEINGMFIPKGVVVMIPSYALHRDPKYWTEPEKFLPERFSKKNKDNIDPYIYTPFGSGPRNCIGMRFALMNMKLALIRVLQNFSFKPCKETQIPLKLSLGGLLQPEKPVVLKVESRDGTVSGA
T2 sequence (P11712 whole entry): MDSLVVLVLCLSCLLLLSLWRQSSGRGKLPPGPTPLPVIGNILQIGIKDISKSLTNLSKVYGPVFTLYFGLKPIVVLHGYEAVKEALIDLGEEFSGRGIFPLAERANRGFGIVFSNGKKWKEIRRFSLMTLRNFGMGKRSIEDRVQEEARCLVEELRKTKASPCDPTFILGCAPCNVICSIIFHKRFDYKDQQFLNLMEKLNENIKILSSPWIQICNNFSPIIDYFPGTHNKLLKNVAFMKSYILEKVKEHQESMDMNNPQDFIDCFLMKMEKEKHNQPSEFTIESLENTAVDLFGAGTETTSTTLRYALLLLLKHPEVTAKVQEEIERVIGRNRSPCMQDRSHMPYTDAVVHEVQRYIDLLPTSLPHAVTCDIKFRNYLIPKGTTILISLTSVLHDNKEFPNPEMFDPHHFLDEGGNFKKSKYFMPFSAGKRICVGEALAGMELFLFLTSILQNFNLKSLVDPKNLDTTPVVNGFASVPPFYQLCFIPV

EC50 [2]	EC50 [3]	IC50 [12]	EC50 [13]	Cmax [19]	Compound	CC50 [5]	CC50 [7]	also measured
19400 nM	11100 nM				CC(C)(C)NC(=O)[C@@H]1C[C@@H]2CCCC[C@@H]2CN1C[C@@H](O)[C@H](Cc1ccccc1)NC(=O)[C@H](CC(N)=O)NC(=O)c1ccc2ccccc2n1	> 50000 nM		EC50 [1]: 14500 nM; CC50 [4]: > 50000 nM; CC50 [6]: > 50000 nM
1120 nM	730 nM	2.2 nM	600 nM		Cc1cc(SC2=C(O)OC(CCc3ccc(O)cc3)(C(C)C)CC2=O)c(C(C)(C)C)cc1OS(C)(=O)=O (stereo unspecified)	> 100000 nM	> 100000 nM	EC50 [1]: 1840 nM; EC50 [8]: 1240 nM; EC50 [9]: 1790 nM; EC50 [10]: 1930 nM; EC50 [11]: 2050 nM; CC50 [4]: > 100000 nM; CC50 [6, 22]: > 100000 nM
		4.5 nM	600 nM		Cc1cc(SC2=C(O)OC(CCc3ccc(O)cc3)(C(C)C)CC2=O)c(C(C)(C)C)cc1OS(=O)(=O)c1ccc(C#N)cc1 (stereo unspecified)		67000 nM	residual activity at 10 µM (CYP2C9 [14]): 18.1%; residual activity at 1 µM (CYP3A4 [15]): 79%; residual activity at 1 µM (CYP2C9 [16]): 83.5%; residual activity at 10 µM (CYP3A4 [17]): 34.6%; residual activity at 100 µM (CYP3A4 [18]): 6.86%
		9.1 nM	500 nM	2000 nM	Cc1cc(SC2=C(O)OC(CCc3ccccc3)(C(C)C)CC2=O)c(C(C)(C)C)cc1NS(=O)(=O)c1ccc(C#N)cc1 (stereo unspecified)		66000 nM	
1420 nM	540 nM	21.8 nM	2400 nM		Cc1cc(SC2=C(O)OC(CCc3ccc(O)cc3)(C(C)C)CC2=O)c(C(C)(C)C)cc1OS(=O)(=O)c1cccs1 (stereo unspecified)	> 100000 nM	72000 nM	EC50 [8]: 700 nM; EC50 [9]: 500 nM; EC50 [10]: 780 nM; EC50 [11]: 390 nM; CC50 [6, 22]: > 100000 nM
		3 nM	700 nM	1140 nM	Cc1cc(SC2=C(O)OC(CCc3ccccc3)(C(C)C)CC2=O)c(C(C)(C)C)cc1NS(=O)(=O)c1ccccn1 (stereo unspecified)		67000 nM	
		2.2 nM	1600 nM		Cc1cc(SC2=C(O)OC(CCc3ccc(O)cc3)(C(C)C)CC2=O)c(C(C)(C)C)cc1NS(=O)(=O)c1ccc(C#N)cc1 (stereo unspecified)		85000 nM	Ki [20]: 0.41 nM
			4300 nM	1270 nM	Cc1cc(SC2=C(O)OC(CCc3ccc(O)cc3)(C(C)C)CC2=O)c(C(C)(C)C)cc1NS(=O)(=O)c1ccc(C(F)(F)F)cn1 (stereo unspecified)		68000 nM	AUC [21]: 980 ng·h/mL
			1600 nM		Cc1cc(SC2=C(O)OC(CCc3ccccc3)(C(C)C)CC2=O)c(C(C)(C)C)cc1NS(C)(=O)=O (stereo unspecified)		> 100000 nM	Ki [20]: 0.83 nM
		3.5 nM	1600 nM	630 nM	Cc1cc(SC2=C(O)OC(CCc3ccc(O)cc3)(C(C)C)CC2=O)c(C(C)(C)C)cc1OS(=O)(=O)c1cccnc1 (stereo unspecified)		76000 nM	
